This is an account of results in the array DNA melting data of Ke et al. (doi:10.1101/2024.01.08.574731).

Data set [1] can be described thus: folding enthalpy; higher = less favourable; fluorescence melt of hairpins on a sequencing array, two-state fit. The settings on record: sodium 0.088 M. An outline of the steps:
(§1)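 Folding enthalpy and melting temperature come from bootstrapped two-state fits to Cy3 fluorescence of library hairpins carrying annealed Cy3 and quencher oligos on a sequenced MiSeq flow cell. Imaging was done in 50 mM Na-HEPES pH 8.0, 25 mM NaCl, stepping by 2.5 °C up to 60 °C, and signals were normalised to pre-quench Cy3 and to control constructs. Results of four replicates were combined by inverse variance, and fitted temperatures were raised by 9.35 °C to match UV melts.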

The nature of data set [2]: melting temperature; fluorescence melt of hairpins on a sequencing array, two-state fit, raised by 9.35 °C to match UV melts. The settings on record: sodium 0.088 M. An outline of the steps: as §1

On to GAACTACGAAAGTAATTC (((.(((....))).))), for which, in data set [1], the folding enthalpy is -17.3 kcal/mol. Also, the Tm in data set [2] was 31.5 °C.
As for GAACTAGGAAACTAGCTC ((.((((....)))).)), the folding enthalpy in data set [1] was -21.3 kcal/mol. In addition, the Tm in data set [2] was 29 °C.
For the sequence GAACTAGGAAACTGGTTC ((((.((....)).)))), the folding enthalpy in data set [1] was -29 kcal/mol. In data set [2], the Tm was 43 °C.
As for GAACTCCGAAAGGATTTC (((.(((....))).))), in data set [1], the folding enthalpy was -23.5 kcal/mol. For the same sequence, in data set [2], the Tm stood at 35.2 °C.
As to GAACTCGGAAACGAGTTC (((((((....))))))), the folding enthalpy in data set [1] is -40.9 kcal/mol. Further, the Tm in data set [2] turned out to be 67 °C.
For GAACTGACGAAAGTCTTC (((..(((....)))))), the folding enthalpy in data set [1] is -8.83 kcal/mol. In data set [2], the Tm was found to be 23.7 °C.
Regarding GAAGACCCGAAAGGGTTC (((..(((....)))))), the folding enthalpy in data set [1] was -8.91 kcal/mol. Moreover, the Tm in data set [2] was found to be 32.6 °C.
The matching figures for GAAGACCGAAAGGTTTTC (((.(((....))).))): -27.4 kcal/mol and 47.9 °C.
As for GAAGACGAAAGTCAGTTC ((((((....)))..))), the folding enthalpy in data set [1] is -15 kcal/mol. In data set [2], the Tm stood at 24 °C.
For the sequence GAAGACGAAAGTCGGTTC ((((((....)))..))), the folding enthalpy in data set [1] was -12.8 kcal/mol. Moreover, in data set [2], the Tm was 34.4 °C.
Turning to GAAGACGGAAACATCTTC (((((.(....).))))), the folding enthalpy in data set [1] was -20 kcal/mol. Also, the Tm in data set [2] stood at 29.8 °C.
The matching figures for GAAGACGGAAACGTCCTC ((.((((....)))).)): -11.9 kcal/mol and 35.9 °C.
The matching figures for GAAGACGGAAACGTTTTC (((.(((....))).))): -32.6 kcal/mol and 41.1 °C.
For GAAGAGCCGAAAGGCTTC (((..(((....)))))), the folding enthalpy in data set [1] was -9.43 kcal/mol. Also, the Tm in data set [2] stood at 31.6 °C.
As for GAAGAGGGAAACCTCCTC ((.((((....)))).)), the folding enthalpy in data set [1] is -14.9 kcal/mol. Further, in data set [2], the Tm is 26.4 °C.
The matching figures for GAAGAGGGAAACCTCTCC (.(((((....))))).): -12.5 kcal/mol and 34.2 °C.
The matching figures for GAAGAGGGAAACCTCTTC (((((((....))))))): -33.5 kcal/mol and 55.3 °C.
On to GAAGATCCGAAAGGATTC (((..(((....)))))), for which the folding enthalpy in data set [1] is -12.6 kcal/mol. Besides, the Tm in data set [2] was 31.3 °C.
Consider GAAGCACGAAAGTGGTTC (((.(((....))).))), for which, in data set [1], the folding enthalpy is -31.6 kcal/mol. Also, the Tm in data set [2] worked out at 61.3 °C.
For the sequence GAAGCAGGAAACTACTTC ((((.((....)).)))), the folding enthalpy in data set [1] is -19 kcal/mol. Besides, the Tm in data set [2] was found to be 31.7 °C.
Take GAAGCAGGAAACTGCCTC ((.((((....)))).)): the folding enthalpy in data set [1] was -13.2 kcal/mol. Also, in data set [2], the Tm is 34.5 °C.
With GAAGCCGAAAGGCCGTTC ((((((....)))..))), in data set [1], the folding enthalpy was -6.55 kcal/mol. Besides, in data set [2], the Tm turned out to be 26.6 °C.
With GAAGCCGAAAGGCTTTC ((((((....))).))), in data set [1], the folding enthalpy is -11.1 kcal/mol. Moreover, the Tm in data set [2] came to 54.2 °C.
GAAGCGAAAGCTTC (((((....))))): the folding enthalpy in data set [1] is -25.7 kcal/mol. In addition, the Tm in data set [2] stood at 68.1 °C.
For the sequence GAAGCGCGAAAGCGTTC (((.(((....)))))), the folding enthalpy in data set [1] was -10.6 kcal/mol. Besides, the Tm in data set [2] was found to be 41.2 °C.
Regarding GAAGCGGGAAACCGCCTC ((.((((....)))).)), in data set [1], the folding enthalpy was -10.8 kcal/mol. Further, the Tm in data set [2] stood at 36.7 °C.
As for GAAGCGGGAAACCGCTCC (.(((((....))))).), the folding enthalpy in data set [1] was -10.3 kcal/mol. Also, in data set [2], the Tm was determined as 42.5 °C.
Regarding GAAGGAGAAATCCTTC ((((((....)))))), the folding enthalpy in data set [1] is -26.8 kcal/mol. The Tm in data set [2] came to 46.3 °C.
GAAGGCCGAAAGGCATTC (((.(((....))).))): the folding enthalpy in data set [1] is -24.2 kcal/mol. In addition, in data set [2], the Tm was found to be 62.6 °C.
As for GAAGGCGGAAACACCTTC (((((.(....).))))), the folding enthalpy in data set [1] was -30.9 kcal/mol. Also, the Tm in data set [2] amounted to 42.7 °C.
For GAAGGCGGAAACGCTTTC (((.(((....))).))) the same measures were -24.9 kcal/mol and 48.2 °C.
GAAGGGCGAAAGCCATTC (((.(((....))).))): the folding enthalpy in data set [1] was -22.2 kcal/mol. Moreover, the Tm in data set [2] was determined as 57.1 °C.
GAAGGGCGAAAGCCTTC (((.(((....)))))): the folding enthalpy in data set [1] is -14.3 kcal/mol. For the same sequence, in data set [2], the Tm was 50.8 °C.
As for GAAGGGGAAACCCTTC ((((((....)))))), the folding enthalpy in data set [1] is -28.6 kcal/mol. Further, the Tm in data set [2] is 53.8 °C.
GAAGGTGGAAACACCTCC (.(((((....))))).): in data set [1], the folding enthalpy is -12.3 kcal/mol. In addition, the Tm in data set [2] came to 40.8 °C.
As for GAAGTAGGAAACCACTTC (((((.(....).))))), the folding enthalpy in data set [1] was -24.7 kcal/mol. In addition, the Tm in data set [2] amounted to 34.8 °C.
For the sequence GAAGTAGGAAACTACTCC (.(((((....))))).), the folding enthalpy in data set [1] was -11.4 kcal/mol. Moreover, the Tm in data set [2] amounted to 32.5 °C.
